OXTR ag – human OXTR agonists, primary screen, fluorescence, CHO-OTR cells, Fluo-8 calcium | Oxytocin receptor (Homo sapiens), P30559 | Fluo-8 calcium fluorescence; normalized: DMSO 0%, oxytocin 100% | activation, % at 3 µM | actives 0.32% (n = 320,000) | AID 2435, 2010;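 active = activation above the mean of all tested compounds plus 3 SD, cutoff set per screening run, cut at about 20% in these data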;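 also: peak over basal fluorescence ratio from a 100 s FLIPR kinetic read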
Target sequence (P30559 whole entry, looked up): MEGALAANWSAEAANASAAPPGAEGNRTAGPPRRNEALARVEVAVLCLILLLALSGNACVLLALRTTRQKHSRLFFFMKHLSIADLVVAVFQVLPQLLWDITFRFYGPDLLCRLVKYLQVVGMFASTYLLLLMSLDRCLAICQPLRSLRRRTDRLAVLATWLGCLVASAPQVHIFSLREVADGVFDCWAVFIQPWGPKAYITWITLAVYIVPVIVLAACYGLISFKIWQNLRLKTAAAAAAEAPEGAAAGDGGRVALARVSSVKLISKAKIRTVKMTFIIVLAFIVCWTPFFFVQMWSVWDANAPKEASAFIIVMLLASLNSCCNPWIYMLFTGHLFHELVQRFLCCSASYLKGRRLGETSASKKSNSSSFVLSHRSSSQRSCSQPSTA
OXTR potentiator – human OXTR potentiators, primary screen, fluorescence, CHO-OTR cells, Fluo-8 calcium | Fluo-8 calcium fluorescence, potentiator mode; 0% = oxytocin EC15, 100% = EC100 | activation, % at 3 µM | actives 0.061% (n = 320,000) | AID 2445, 2010;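 active = activation above that plate's cutoff, the mean activation of tested compounds plus 3 SD, cut at about 6.6% in these data, passing the limit was not always enough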;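 also: 100% uses oxytocin at 75 nM as the full agonist control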
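System: human OTR in CHO cells; Also added: sub-maximal oxytocin, roughly EC15; Timing: compound 6 min at room temperature before oxytocin, 100 s read; Technique: Fluo-8 intracellular calcium fluorescence, ex 470-495, em 515-575 nm; Controls: oxytocin EC15 low and EC100 high; Replication: singlicate.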
TAAR1 agonist – human TAAR1 agonists, primary screen, Fluo-8 calcium fluorescence, CHO RD-HGA16 cells. actives 0.99% (n = 360,000). activation, % at 3 µM. Trace amine-associated receptor 1 (Homo sapiens), Q96RJ0. AID 624467, 2012. vehicle wells 0%, saturating PEA agonist 100%;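 active = activation above the mean activation of all test compounds in the run plus 3 SD, cut at about 38% in these data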
Target sequence (Q96RJ0 whole entry, looked up): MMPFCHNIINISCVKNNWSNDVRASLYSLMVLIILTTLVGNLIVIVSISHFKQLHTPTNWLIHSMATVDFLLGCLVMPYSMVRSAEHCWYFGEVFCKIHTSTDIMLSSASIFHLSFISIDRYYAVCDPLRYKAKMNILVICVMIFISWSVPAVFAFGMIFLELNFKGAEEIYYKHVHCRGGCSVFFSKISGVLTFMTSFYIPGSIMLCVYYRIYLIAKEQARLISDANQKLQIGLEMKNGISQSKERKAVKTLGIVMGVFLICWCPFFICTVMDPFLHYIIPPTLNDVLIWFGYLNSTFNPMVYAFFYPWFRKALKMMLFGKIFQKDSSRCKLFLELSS
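Assay system – CHO-derived RD-HGA16 cells with stable Gα16 and human TAAR1 · Compound dosing – one-point dosing at 3 µM (nominal) · Incubation – 17-24 h seeding, 75 min 37 °C dye, 30 min RT · Measured by – kinetic Fluo-8 calcium fluorescence · Control set – DMSO vehicle as 0%, PEA at EC100 as 100% · Repeats – single well for each compound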
TAAR1 antag – human TAAR1 antagonists, primary screen, Fluo-8 calcium fluorescence, CHO RD-HGA16 cells | Trace amine-associated receptor 1 (Homo sapiens), Q96RJ0 | antagonist | inhibition, % at 3 µM | actives 1.5% (n = 360,000) | AID 624466, 2012;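 active = inhibition above a per-plate cutoff, the mean inhibition of test compounds on that plate plus 3 SD, cut at about 49% in these data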;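 also: 0% = DMSO plus EC80 beta-PEA response and 100% = DMSO alone without agonist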
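Material: CHO RD-HGA16 cells bearing hTAAR1; compound dosing: one-point dosing, 3 µM nominal final; schedule: dye loading 75 min at 37 °C, then 30 min room temperature; measured by: calcium fluorescence with Fluo-8; control set: vehicle and agonist controls; replication: n of 1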
V1aR counter – agonists of human V1a receptor, primary screen, counter-screen for OXTR agonist project, fluorescence, CHO-V1R cells; Vasopressin V1a receptor (Homo sapiens), P37288; Fluo-8 calcium fluorescence, agonist mode; 0% DMSO, 100% 3 nM vasopressin; activation, % at 3 µM; actives 0.25% (n = 320,000);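 active = activation above the mean activation of all tested compounds plus 3 SD, per screening run, cut at about 20% in these data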;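 also: signal is peak over basal fluorescence ratio across a 100 second FLIPR read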
TAAR1 ag conf – human TAAR1 agonists, retest of hits, confirmation, Fluo-8 calcium fluorescence, CHO RD-HGA16 cells; actives 82% (n = 2,400); activation, % at 3 µM; shares compounds with TAAR1 agonist; AID 651783, 2012; scaled: DMSO 0%, maximal phenethylamine 100%;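 active = activation above a cutoff set at the run's mean compound activation plus 3 SD, cut at about 39% in these data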
Ga16 nonsel ag – nonselective calcium mobilization agonists, CHO-Ga16 cells, counter-screen for hTAAR1 agonist project, cell-based, fluorescence, CHO-Ga16 parental line; actives 50% (n = 2,400); Fluo-8 calcium fluorescence; normalized to maximal ATP response, DMSO zero; AID 651787, 2012; activation, % at 3 µM; shares compounds with TAAR1 agonist;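 active = activation above the run cutoff, the mean activation over all tested wells plus 3 SD, cut at about 12% in these data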;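 also: 0% = DMSO wells and 100% = maximal ATP response on the peak over basal ratio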
TAAR1 desensitize – TAAR1 desensitization by agonist hits, confirmation, counter-screen for TAAR1 agonist project, cell-based, fluorescence, tachyphylaxis. AID 651951, 2012. CHO RD-HGA16 hTAAR1, Fluo-8 calcium, beta-PEA response inhibition. actives 46% (n = 2,400). inhibition, % at 3 µM. shares compounds with TAAR1 agonist;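 active = inhibition above the run cutoff, the mean inhibition of all test compounds plus 3 SD, cut at about 49% in these data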;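 also: beta-PEA stimulus applied at its EC80; loss of beta-PEA calcium signal after compound pretreatment read as receptor desensitization; 0% = DMSO with beta-PEA at EC80 and 100% = DMSO alone without agonist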
Ga16 antag count – inhibition of ATP-evoked calcium response in CHO-Ga16 cells, counter-screen for TAAR1 agonist project, cell-based, fluorescence. shares compounds with TAAR1 agonist. CHO-Ga16 ATP-induced calcium, Fluo-8 fluorescence. inhibition, % at 3 µM. actives 39% (n = 2,400). AID 651952, 2012;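 active = inhibition above the plate's mean compound inhibition plus 3 SD, computed per plate, cut at about 22% in these data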;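 also: 0% = EC80 ATP with DMSO and 100% = DMSO wells without ATP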
Starred values were filed as active, the others as inactive; nt = no result shown; ! = not active in a repeat. Compounds with a hit are over-represented: about 2.3% of the library has one in this group of screens.

SMILES	OXTR ag	OXTR potentiator	TAAR1 agonist	TAAR1 antag	V1aR counter	TAAR1 ag conf	Ga16 nonsel ag	TAAR1 desensitize	Ga16 antag count
CCCc1cc(=O)[nH]c(SCC(=O)N2CCc3ccccc3C2)n1	0	0	85*	55*	0	92*	5	29	0
c1ccc2c3c([nH]c2c1)CCNC3	0	-19	82*	81*	0	103*	0	93*	2
O=C(O)C1CC=C(Cl)CC1C(=O)NCC1OCCc2ccccc21 (stereo unspecified)	1	-3	nt	nt	0	nt	0	nt	2
CCCCCCC(=O)N(O)C1CC(=O)N(c2ccc(F)cc2)C1=O (stereo unspecified)	-1	-14	0	-9	0	nt	nt	nt	nt
Cc1nnc(NC(=O)c2sc3nc(-c4cccs4)cc(C(F)(F)F)c3c2N)s1	98*	-13	78*	89*	44*	62*	77*	80*	80*
O=C(NC(=S)NNC(=O)c1ccco1)c1ccc(Br)cc1	11	-7	94*	27	7	92*	72*	36	32*
COc1ccc(-n2nc(C(C)=O)c(=O)[nH]c2=O)cc1	0	-12	3	19	7	nt	nt	nt	nt
Cc1ccc(-c2c(C(=O)N/N=C/c3ccoc3)nnn2-c2nonc2N)cc1	6	-5	73*	20	10	87*	59*	14	6
Fc1ccc2nc(C3CCN(Cc4nc(CC5CC5)no4)CC3)[nH]c2c1	0	-10	-1	-8	0	nt	nt	nt	nt
O=C(COc1ccc(/C=N/NC(=O)c2ccncc2)cc1)Nc1cccc([N+](=O)[O-])c1	0	-12	5	15	2	nt	nt	nt	nt
CCn1c(C)nc2cc(C(=O)NN=Cc3ccc([N+](=O)[O-])cc3)ccc21	1	-3	6	-16	0	nt	nt	nt	nt
CC(C)c1ccc(NC(=O)c2ccc(NS(C)(=O)=O)cc2)cc1	0	-10	5	-21	0	nt	nt	nt	nt
COC(=O)c1ccccc1NC(=O)CN1CCC(C)CC1	-3	-7	11	-20	-2	nt	nt	nt	nt
COC(CNC(=O)Cn1nc(Cc2ccncc2)c2ccccc2c1=O)OC	0	-4	3	2	0	nt	nt	nt	nt
O=C(NCCc1ccccc1)c1cc(-c2ccco2)on1	-2	-5	47*	-13	0	44*	2	6	2
CCCCN1CNC(=S)N(CCc2ccccc2)C1	-1	9	4	-2	0	nt	nt	nt	nt
O=C(NCCCn1ccnc1)c1ccc(-c2cccc(Cl)c2Cl)o1	7	-8	63*	12	4	50*	33*	17	7
Cc1ccc(CN2CCC(c3cc(-c4ccc(Cl)cc4)n[nH]3)CC2)cc1	9	-19	67*	33	15	85*	21*	75*	31*
COc1ccc(-c2cc(C3CCN(CC(O)C(F)(F)F)CC3)[nH]n2)cc1 (stereo unspecified)	1	-12	44*	23	2	77*	2	55*	-3
CN(Cc1cccs1)C(=O)c1ccc(Cl)c(S(=O)(=O)N2CCCCCC2)c1	0	-4	6	18	2	nt	nt	nt	nt
O=C(Nc1ccccc1)Nc1nccs1	1	-4	47*	18	6	85*	3	49*	7
COc1ccc(N2CCN(c3ncnc4c3cnn4-c3ccc(C)cc3C)CC2)cc1	6	-11	1	18	5	nt	nt	nt	nt
CCCCCCCCCCCCCCCC[n+]1ccccc1	nt	nt	52*!	73*	nt	32	4	37	17
CCOC(=O)c1ccc(NC(=S)N2CCSC2c2ccc(Br)cc2)cc1 (stereo unspecified)	48*	-14	138*	103*	37*	130*	93*	102*	85*
O=C(O)Cn1nnc(COc2ccccc2)n1	0	-4	3	-16	1	nt	nt	nt	nt
SMILES	OXTR ag	OXTR potentiator	TAAR1 agonist	TAAR1 antag	V1aR counter	TAAR1 ag conf	Ga16 nonsel ag	TAAR1 desensitize	Ga16 antag count
COc1cccc(CC(=O)N2CCN(C(=O)C(=O)c3ccc(OC)c(OC)c3)CC2)c1	nt	nt	0	5	nt	nt	nt	nt	nt
COc1cccc(C(C(=O)NCC2CCCO2)N(C(=O)Cn2nnc3ccccc32)c2ccc(NC(C)=O)cc2)c1OC (stereo unspecified)	0	-7	1	7	0	nt	nt	nt	nt
NC(Cc1ccc(Cl)cc1)c1csc(Nc2cc(Oc3ccccc3)ncn2)n1 (stereo unspecified)	nt	nt	34	28	nt	nt	nt	nt	nt
O=C(COC(=O)c1ccc(O)cc1)Nc1ccc(OC(F)F)cc1	12	-19	66*	3	13	49*	7	29	16
CCc1cc(C(=O)Cc2cnn(-c3ccccc3)c2)c(O)cc1O	19	-23	49*	63*	10	50*	48*	80*	52*
CC(C)C[C@H]1CNC(=S)N1C[C@H]1CCCN1C[C@H](Cc1ccccc1)N1C[C@H](Cc2ccc(O)cc2)N(CCc2ccccc2)C1=S	nt	nt	1	-13	nt	nt	nt	nt	nt

Assay outcomes from PubChem BioAssay.
